Measured values as given in ChEMBL document CHEMBL4004881, “Perfluorinated hydroxamic acids are potent and selective inhibitors of HDAC-like enzymes from Pseudomonas aeruginosa” (Bioorg Med Chem Lett, 2017).

Legend:
Histone deacetylase 8 = target: T1, Histone deacetylase 8 (Homo sapiens, UniProt Q9BY41); test: Inhibition of human HDAC8 using Boc-Lys(trifluoroacetyl)-AMC as substrate preincubated for 30 mins followed by substrate addition measured after 60 mins by trypsin-based fluorescence assay
T1 sequence (Q9BY41 whole entry): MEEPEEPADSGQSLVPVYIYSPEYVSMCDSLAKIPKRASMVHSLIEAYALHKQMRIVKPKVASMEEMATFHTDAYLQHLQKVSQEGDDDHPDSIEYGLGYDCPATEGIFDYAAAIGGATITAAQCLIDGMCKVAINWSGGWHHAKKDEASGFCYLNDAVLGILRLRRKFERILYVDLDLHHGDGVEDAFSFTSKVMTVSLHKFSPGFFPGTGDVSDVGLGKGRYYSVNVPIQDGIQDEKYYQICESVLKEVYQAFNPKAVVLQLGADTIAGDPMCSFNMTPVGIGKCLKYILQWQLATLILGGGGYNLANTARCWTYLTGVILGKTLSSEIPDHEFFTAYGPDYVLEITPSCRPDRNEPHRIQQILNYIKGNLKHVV
Procedure, shortened: (§1)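 Boc-Lys(trifluoroacetyl)-AMC served as substrate in a fluorogenic activity assay. Trypsin was added after a 30 min incubation to release the fluorescent dye from the deacetylated product. IC50 values came from 10-point ligand dose-response curves and were converted to Ki by the Cheng-Prusoff relation.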

[1] = Inhibition of Pseudomonas aeruginosa PA3774 using Boc-Lys(trifluoroacetyl)-AMC as substrate preincubated for 30 mins followed by substrate addition measured after 60 mins by trypsin-based fluorescence assay
Histone deacetylase 4 = Histone deacetylase 4 (Homo sapiens, UniProt P56524); test: Inhibition of human HDAC4 using Boc-Lys(trifluoroacetyl)-AMC as substrate preincubated for 30 mins followed by substrate addition measured after 60 mins by trypsin-based fluorescence assay
Histone deacetylase 7 = target: T2, Histone deacetylase 7 (Homo sapiens, UniProt Q8WUI4); test: Inhibition of human HDAC7 using Boc-Lys(trifluoroacetyl)-AMC as substrate preincubated for 30 mins followed by substrate addition measured after 60 mins by trypsin-based fluorescence assay; procedure, shortened: as §1
T2 sequence (Q8WUI4 whole entry): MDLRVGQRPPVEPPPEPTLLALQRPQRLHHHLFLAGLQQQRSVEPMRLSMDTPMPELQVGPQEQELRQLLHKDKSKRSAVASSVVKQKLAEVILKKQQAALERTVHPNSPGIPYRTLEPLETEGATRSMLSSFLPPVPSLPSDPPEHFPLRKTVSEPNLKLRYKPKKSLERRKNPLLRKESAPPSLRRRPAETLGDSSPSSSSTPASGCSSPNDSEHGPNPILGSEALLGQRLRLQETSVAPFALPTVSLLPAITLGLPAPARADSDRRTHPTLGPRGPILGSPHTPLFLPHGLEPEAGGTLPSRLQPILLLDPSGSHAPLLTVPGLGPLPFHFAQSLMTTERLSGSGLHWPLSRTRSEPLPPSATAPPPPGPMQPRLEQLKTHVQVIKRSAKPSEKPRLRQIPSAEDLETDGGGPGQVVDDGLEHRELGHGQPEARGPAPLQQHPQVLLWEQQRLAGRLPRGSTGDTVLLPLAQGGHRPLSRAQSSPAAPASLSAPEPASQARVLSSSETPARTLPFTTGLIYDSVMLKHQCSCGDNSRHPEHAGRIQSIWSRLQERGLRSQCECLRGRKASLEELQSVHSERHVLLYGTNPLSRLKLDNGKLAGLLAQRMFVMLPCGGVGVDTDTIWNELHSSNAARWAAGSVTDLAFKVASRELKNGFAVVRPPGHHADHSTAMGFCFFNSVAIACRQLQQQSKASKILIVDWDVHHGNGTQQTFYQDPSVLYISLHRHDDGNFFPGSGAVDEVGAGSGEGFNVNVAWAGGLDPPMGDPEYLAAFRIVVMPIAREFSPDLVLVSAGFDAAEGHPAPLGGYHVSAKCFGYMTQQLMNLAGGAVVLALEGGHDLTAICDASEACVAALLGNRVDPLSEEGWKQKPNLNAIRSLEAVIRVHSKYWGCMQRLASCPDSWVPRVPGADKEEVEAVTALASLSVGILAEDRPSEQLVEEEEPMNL

[2] = target: T3, Protein deacetylase HDAC6 (Homo sapiens, UniProt Q9UBN7); test: Inhibition of human HDAC6 using Boc-Lys(Ac)-AMC as substrate preincubated for 30 mins followed by substrate addition measured after 60 mins by trypsin-based fluorescence assay
T3 sequence (Q9UBN7 whole entry): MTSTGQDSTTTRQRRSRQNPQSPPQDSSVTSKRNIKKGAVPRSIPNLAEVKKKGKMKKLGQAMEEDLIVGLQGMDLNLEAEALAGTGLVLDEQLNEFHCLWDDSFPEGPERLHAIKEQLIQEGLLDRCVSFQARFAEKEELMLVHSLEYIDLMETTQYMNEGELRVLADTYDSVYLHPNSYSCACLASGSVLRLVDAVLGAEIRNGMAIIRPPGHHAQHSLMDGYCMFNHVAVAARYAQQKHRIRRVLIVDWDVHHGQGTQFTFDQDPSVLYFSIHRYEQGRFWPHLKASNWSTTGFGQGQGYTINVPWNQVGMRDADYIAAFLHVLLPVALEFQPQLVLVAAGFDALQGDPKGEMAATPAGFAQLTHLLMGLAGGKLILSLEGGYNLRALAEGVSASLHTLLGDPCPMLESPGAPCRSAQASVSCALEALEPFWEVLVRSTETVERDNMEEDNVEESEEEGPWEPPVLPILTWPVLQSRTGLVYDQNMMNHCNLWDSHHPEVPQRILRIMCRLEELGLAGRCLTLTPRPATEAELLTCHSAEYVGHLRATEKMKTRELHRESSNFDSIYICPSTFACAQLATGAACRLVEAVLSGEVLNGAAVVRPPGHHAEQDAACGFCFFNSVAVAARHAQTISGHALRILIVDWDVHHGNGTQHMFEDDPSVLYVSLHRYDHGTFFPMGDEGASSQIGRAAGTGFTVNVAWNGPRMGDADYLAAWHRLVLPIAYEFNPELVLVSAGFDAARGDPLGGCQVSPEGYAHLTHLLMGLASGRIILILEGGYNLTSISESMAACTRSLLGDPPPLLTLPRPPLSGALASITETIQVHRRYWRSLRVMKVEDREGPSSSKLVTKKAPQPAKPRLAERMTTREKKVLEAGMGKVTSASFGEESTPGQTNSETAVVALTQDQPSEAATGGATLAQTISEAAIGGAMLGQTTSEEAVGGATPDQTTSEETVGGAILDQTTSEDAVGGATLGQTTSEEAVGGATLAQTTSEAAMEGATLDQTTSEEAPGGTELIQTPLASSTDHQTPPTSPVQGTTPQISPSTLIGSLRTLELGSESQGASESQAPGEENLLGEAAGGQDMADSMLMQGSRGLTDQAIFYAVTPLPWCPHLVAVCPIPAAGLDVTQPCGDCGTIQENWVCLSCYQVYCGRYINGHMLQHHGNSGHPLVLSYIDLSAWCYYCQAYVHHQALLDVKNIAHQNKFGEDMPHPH
Procedure, shortened: (§2)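 Fluorogenic deacetylase assay with Boc-Lys(Ac)-AMC substrate. After a 30 min incubation, trypsin was added to convert the deacetylated substrate to the fluorescent dye.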

[3] = Inhibition of Pseudomonas aeruginosa PA1409 using Boc-Lys(trifluoroacetyl)-AMC as substrate preincubated for 30 mins followed by substrate addition measured after 60 mins by trypsin-based fluorescence assay
[4] = Inhibition of Alcaligenes HDAH using Boc-Lys(trifluoroacetyl)-AMC as substrate preincubated for 30 mins followed by substrate addition measured after 60 mins by trypsin-based fluorescence assay
Procedure, shortened: (§3)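 Bacterial HDAH activity was measured by a fluorogenic assay in which the deacetylated substrate is converted to fluorescent dye by trypsin. Ki was calculated via Cheng-Prusoff from IC50 values, which were fitted to dose-response curves spanning 10 ligand concentrations.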

Histone deacetylase 5 = Histone deacetylase 5 (Homo sapiens, UniProt Q9UQL6); test: Inhibition of human HDAC5 using Boc-Lys(trifluoroacetyl)-AMC as substrate preincubated for 30 mins followed by substrate addition measured after 60 mins by trypsin-based fluorescence assay
Histone deacetylase 1 = Histone deacetylase 1 (Homo sapiens, UniProt Q13547); test: Inhibition of human HDAC1 using Boc-Lys(Ac)-AMC as substrate preincubated for 30 mins followed by substrate addition measured after 60 mins by trypsin-based fluorescence assay; procedure, shortened: as §2
[5] = Inhibition of Pseudomonas aeruginosa PA0321 using Boc-Lys(trifluoroacetyl)-AMC as substrate preincubated for 30 mins followed by substrate addition measured after 60 mins by trypsin-based fluorescence assay
[6] = Inhibition of Bordetella HDAH using Boc-Lys(trifluoroacetyl)-AMC as substrate preincubated for 30 mins followed by substrate addition measured after 60 mins by trypsin-based fluorescence assay; procedure, shortened: as §3

Sequence of Histone deacetylase 4 (P56524 whole entry): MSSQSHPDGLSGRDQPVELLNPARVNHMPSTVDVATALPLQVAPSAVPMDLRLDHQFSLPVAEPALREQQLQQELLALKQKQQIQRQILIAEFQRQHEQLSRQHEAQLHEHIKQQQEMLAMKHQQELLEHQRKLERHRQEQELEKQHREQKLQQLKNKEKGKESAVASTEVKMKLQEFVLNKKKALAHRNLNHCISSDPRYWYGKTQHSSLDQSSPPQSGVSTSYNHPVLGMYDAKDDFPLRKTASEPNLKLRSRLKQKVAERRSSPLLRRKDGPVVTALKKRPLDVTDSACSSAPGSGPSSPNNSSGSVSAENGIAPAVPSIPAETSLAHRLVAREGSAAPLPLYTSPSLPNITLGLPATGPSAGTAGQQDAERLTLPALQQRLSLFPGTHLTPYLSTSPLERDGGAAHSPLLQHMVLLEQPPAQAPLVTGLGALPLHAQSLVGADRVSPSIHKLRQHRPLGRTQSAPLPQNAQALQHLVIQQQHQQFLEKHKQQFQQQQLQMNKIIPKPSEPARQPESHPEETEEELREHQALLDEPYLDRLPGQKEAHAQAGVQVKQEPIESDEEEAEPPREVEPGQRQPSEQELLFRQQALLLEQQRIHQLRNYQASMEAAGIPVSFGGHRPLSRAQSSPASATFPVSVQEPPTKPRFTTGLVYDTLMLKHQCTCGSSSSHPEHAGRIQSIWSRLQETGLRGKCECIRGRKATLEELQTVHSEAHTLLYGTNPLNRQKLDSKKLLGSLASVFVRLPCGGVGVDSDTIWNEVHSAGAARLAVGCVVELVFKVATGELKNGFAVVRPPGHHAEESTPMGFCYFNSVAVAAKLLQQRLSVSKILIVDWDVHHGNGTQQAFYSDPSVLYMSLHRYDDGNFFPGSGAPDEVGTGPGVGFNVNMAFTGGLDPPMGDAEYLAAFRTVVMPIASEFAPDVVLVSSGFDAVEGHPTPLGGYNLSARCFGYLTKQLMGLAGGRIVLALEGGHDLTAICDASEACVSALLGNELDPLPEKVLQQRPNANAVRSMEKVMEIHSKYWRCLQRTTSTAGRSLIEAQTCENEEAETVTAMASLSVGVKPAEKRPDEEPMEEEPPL
Sequence of Histone deacetylase 5 (Q9UQL6 whole entry): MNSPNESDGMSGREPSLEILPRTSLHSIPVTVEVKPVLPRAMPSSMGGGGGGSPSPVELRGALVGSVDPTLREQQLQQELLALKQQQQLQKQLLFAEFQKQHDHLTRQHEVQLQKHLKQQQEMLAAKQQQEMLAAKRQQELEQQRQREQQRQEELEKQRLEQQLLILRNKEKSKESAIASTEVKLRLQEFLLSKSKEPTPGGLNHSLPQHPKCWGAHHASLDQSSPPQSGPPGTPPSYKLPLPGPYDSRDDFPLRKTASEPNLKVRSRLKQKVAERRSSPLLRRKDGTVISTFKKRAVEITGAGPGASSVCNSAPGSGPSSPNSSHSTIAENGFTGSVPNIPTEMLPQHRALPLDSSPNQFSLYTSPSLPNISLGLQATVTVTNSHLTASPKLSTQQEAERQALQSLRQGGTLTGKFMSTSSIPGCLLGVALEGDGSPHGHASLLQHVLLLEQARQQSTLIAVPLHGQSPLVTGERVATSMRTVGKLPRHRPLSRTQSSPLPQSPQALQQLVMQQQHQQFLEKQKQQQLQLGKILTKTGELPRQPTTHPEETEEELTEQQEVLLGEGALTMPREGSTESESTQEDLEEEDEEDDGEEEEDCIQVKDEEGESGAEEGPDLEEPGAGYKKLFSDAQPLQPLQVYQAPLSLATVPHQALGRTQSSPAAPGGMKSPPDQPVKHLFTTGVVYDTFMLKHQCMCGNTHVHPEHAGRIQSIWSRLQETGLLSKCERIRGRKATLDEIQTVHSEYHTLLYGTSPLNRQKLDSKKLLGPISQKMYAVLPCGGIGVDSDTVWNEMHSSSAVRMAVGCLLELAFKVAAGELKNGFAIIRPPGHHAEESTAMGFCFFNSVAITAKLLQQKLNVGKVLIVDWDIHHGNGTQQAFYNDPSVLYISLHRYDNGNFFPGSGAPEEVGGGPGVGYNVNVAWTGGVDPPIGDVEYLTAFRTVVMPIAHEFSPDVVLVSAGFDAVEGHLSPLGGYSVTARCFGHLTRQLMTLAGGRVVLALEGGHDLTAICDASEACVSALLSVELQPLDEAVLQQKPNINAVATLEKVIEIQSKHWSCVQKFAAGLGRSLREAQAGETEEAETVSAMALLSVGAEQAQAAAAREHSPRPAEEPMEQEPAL
Sequence of Histone deacetylase 1 (Q13547 whole entry): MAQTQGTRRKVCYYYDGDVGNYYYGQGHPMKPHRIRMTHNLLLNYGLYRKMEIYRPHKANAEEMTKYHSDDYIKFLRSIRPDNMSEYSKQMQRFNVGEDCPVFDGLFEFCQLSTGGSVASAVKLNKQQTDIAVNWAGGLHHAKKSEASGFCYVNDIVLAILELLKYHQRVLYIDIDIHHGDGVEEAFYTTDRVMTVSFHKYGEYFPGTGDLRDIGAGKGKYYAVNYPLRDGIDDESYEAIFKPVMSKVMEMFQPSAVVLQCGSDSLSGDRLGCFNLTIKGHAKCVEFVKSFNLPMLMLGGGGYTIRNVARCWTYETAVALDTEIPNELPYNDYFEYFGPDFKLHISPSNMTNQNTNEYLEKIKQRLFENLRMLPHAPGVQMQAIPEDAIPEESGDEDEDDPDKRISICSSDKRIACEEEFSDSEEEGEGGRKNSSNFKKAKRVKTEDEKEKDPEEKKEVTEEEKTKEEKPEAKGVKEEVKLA

Row | Ki (Histone deacetylase 8) [µM] | Ki [1] [nM] | Ki (Histone deacetylase 4) [µM] | Ki (Histone deacetylase 7) [µM] | Ki [2] [µM] | Ki [3] [µM] | Ki [4] [nM] | Ki (Histone deacetylase 5) [µM] | Ki (Histone deacetylase 1) [µM] | Ki [5] [nM] | Ki [6] [nM] | Structure (SMILES)
1 | > 50 | 1200 | > 50 | > 50 | > 50 | > 50 | 180 | > 50 | > 50 | 370 | 180 | COc1ccc(NC(=O)C(F)(F)C(F)(F)C(F)(F)C(F)(F)C(F)(F)C(F)(F)C(=O)NO)cc1
2 | > 50 | 160 | > 50 | > 50 | > 50 | > 50 | 240 | > 50 | > 50 | 800 | 240 | O=C(NO)C(F)(F)C(F)(F)C(F)(F)C(F)(F)C(F)(F)C(F)(F)C(=O)Nc1ccccc1Cl
3 | > 50 | 160 | > 50 | > 50 | > 50 | > 50 | 620 | > 50 | > 50 | 84000 | 620 | Cc1ccccc1NC(=O)C(F)(F)C(F)(F)C(F)(F)C(F)(F)C(F)(F)C(F)(F)C(=O)NO
4 | > 50 | 46 | > 50 | > 50 | > 50 | 11 | 170 | > 50 | > 50 | 73 | 170 | O=C(NO)C(F)(F)C(F)(F)C(F)(F)C(F)(F)C(F)(F)C(F)(F)C(=O)Nc1cccc(Cl)c1
5 | > 50 | 92 | > 50 | > 50 | > 50 | 11 | 450 | > 50 | > 50 | 270 | 450 | Cc1cccc(NC(=O)C(F)(F)C(F)(F)C(F)(F)C(F)(F)C(F)(F)C(F)(F)C(=O)NO)c1
6 | > 50 | 460 | > 50 | > 50 | > 50 | > 50 | 330 | > 50 | > 50 | 490 | 330 | O=C(NO)C(F)(F)C(F)(F)C(F)(F)C(F)(F)C(F)(F)C(F)(F)C(=O)Nc1ccc(F)cc1
7 | > 50 | 2700 | > 50 | > 50 | > 50 | > 50 | > 50000 | > 50 | > 50 | > 50000 | > 50000 | CN(C)c1ccc(NC(=O)C(F)(F)C(F)(F)C(F)(F)C(F)(F)C(F)(F)C(F)(F)C(=O)NO)cc1

Row | Structure (SMILES) | Ki (Histone deacetylase 8) [µM] | Ki [1] [nM] | Ki (Histone deacetylase 4) [µM] | Ki (Histone deacetylase 7) [µM] | Ki [2] [µM] | Ki [3] [µM] | Ki [4] [nM] | Ki (Histone deacetylase 5) [µM] | Ki (Histone deacetylase 1) [µM] | Ki [5] [nM] | Ki [6] [nM]
8 | Cc1ccc(NC(=O)C(F)(F)C(F)(F)C(F)(F)C(F)(F)C(F)(F)C(F)(F)C(=O)NO)cc1C | 8.4 | 100 | > 50 | 2.5 | 20 | 5.8 | 110 | > 50 | 7 | 1600 | 110
